Test results from ChEMBL document CHEMBL5376013, “Design, synthesis and biological evaluation of novel morpholinopyrimidine-5-carbonitrile derivatives as dual PI3K/mTOR inhibitors” (RSC Med Chem, 2024).

Columns and labels:
Assay type in all cases: functional
Settings in all cases: read-out: GI
NCI-H460 = test: Antitumor activity against human NCI-H460 cells assessed as growth inhibition at 10 uM relative to control
Method in brief: (§1)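 After drug addition, plates were incubated 48 h at 37 °C under 5% CO2. Adherent cells were fixed with cold TCA (10% final, 60 min, 4 °C) and suspension cells with 16% final TCA. Staining used 0.4% SRB in 1% acetic acid, solubilized in 10 mM trizma, read at A515. Percent growth was calculated from time-zero, control and treated absorbances.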

SK-MEL-28 = test: Antitumor activity against human SK-MEL-28 cells assessed as growth inhibition at 10 uM relative to control
Method in brief: (§2)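 Drug exposure 48 h at 37 °C, 5% CO2. Adherent cells fixed with cold TCA (10% final), suspension cells with TCA (16% final). Stained with 0.4% SRB in 1% acetic acid, dissolved in 10 mM Tris, A515. Growth relative to time-zero and untreated control.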

KM12 = test: Antitumor activity against human KM12 cells assessed as growth inhibition at 10 uM relative to control; method in brief: as §1
M14 = test: Antitumor activity against human M14 cells assessed as growth inhibition at 10 uM relative to control; method in brief: as §1
BT-549 = test: Antitumor activity against human BT-549 cells assessed as growth inhibition at 10 uM relative to control; method in brief: as §1
SNB-19 = test: Antitumor activity against human SNB-19 cells assessed as growth inhibition at 10 uM relative to control; method in brief: as §2
OVCAR-3 = test: Antitumor activity against human OVCAR-3 cells assessed as growth inhibition at 10 uM relative to control; method in brief: as §1
OVCAR-4 = test: Antitumor activity against human OVCAR-4 cells assessed as growth inhibition at 10 uM relative to control; method in brief: as §1
HCC 2998 = test: Antitumor activity against human HCC 2998 cells assessed as growth inhibition at 10 uM relative to control; method in brief: as §1
EKVX = test: Antitumor activity against human EKVX cells assessed as growth inhibition at 10 uM relative to control; method in brief: as §1
PC-3 = test: Antitumor activity against human PC-3 cells assessed as growth inhibition at 10 uM relative to control; method in brief: as §1
OVCAR-5 = test: Antitumor activity against human OVCAR-5 cells assessed as growth inhibition at 10 uM relative to control; method in brief: as §1
UACC-257 = test: Antitumor activity against human UACC-257 cells assessed as growth inhibition at 10 uM relative to control; method in brief: as §2
NCI-H322M = test: Antitumor activity against human NCI-H322M cells assessed as growth inhibition at 10 uM relative to control; method in brief: as §1

| Compound | inhibition of growth at 10 µM (NCI-H460) [%] | inhibition of growth at 10 µM (SK-MEL-28) [%] | inhibition of growth at 10 µM (KM12) [%] | inhibition of growth at 10 µM (M14) [%] | inhibition of growth at 10 µM (BT-549) [%] | inhibition of growth at 10 µM (SNB-19) [%] | inhibition of growth at 10 µM (OVCAR-3) [%] | inhibition of growth at 10 µM (OVCAR-4) [%] | inhibition of growth at 10 µM (HCC 2998) [%] | inhibition of growth at 10 µM (EKVX) [%] | inhibition of growth at 10 µM (PC-3) [%] | inhibition of growth at 10 µM (OVCAR-5) [%] | inhibition of growth at 10 µM (UACC-257) [%] | inhibition of growth at 10 µM (NCI-H322M) [%] |
| --- | --- | --- | --- | --- | --- | --- | --- | --- | --- | --- | --- | --- | --- | --- |
| CSc1nc(O)c(C#N)c(-c2ccc(Cl)cc2)n1 | < 1 | < 1 | < 1 | < 1 | < 1 | < 1 | < 1 | < 1 | < 1 | < 1 | < 1 | < 1 | < 1 | < 1 |
| Cc1cc(C)n(-c2nc(-c3ccc(Cl)cc3)c(C#N)c(N3CCOCC3)n2)n1 | < 1 | < 1 | < 1 | < 1 | 30.5 | 14.2 | 12.1 | < 1 | < 1 | 34.9 | < 1 | < 1 | < 1 | < 1 |
| CSc1nc(Cl)c(C#N)c(-c2ccc(Cl)cc2)n1 | < 1 | < 1 | < 1 | < 1 | 11.2 | < 1 | < 1 | < 1 | < 1 | < 1 | < 1 | < 1 | < 1 | < 1 |
| N#Cc1c(-c2ccc(Cl)cc2)nc(N/N=C/c2cccc(Br)c2)nc1N1CCOCC1 | 13.1 | < 1 | 19 | 37.6 | < 1 | < 1 | < 1 | 12.6 | < 1 | 31.2 | 38.8 | 17.9 | 13.5 | < 1 |
| N#Cc1c(-c2ccc(Cl)cc2)nc(N/N=C/c2ccco2)nc1N1CCOCC1 | 31.8 | 34.1 | < 1 | 28.6 | 41.5 | 20 | 33.4 | 54.4 | 25.2 | 53.5 | 31.7 | 23.1 | < 1 | 30.6 |
| N#Cc1c(-c2ccc(Cl)cc2)nc(N2NC(=O)CC2=N)nc1N1CCOCC1 | < 1 | < 1 | < 1 | < 1 | < 1 | < 1 | < 1 | < 1 | < 1 | < 1 | < 1 | < 1 | < 1 | < 1 |
| CC1=NN(c2nc(-c3ccc(Cl)cc3)c(C#N)c(N3CCOCC3)n2)C(=O)C1 | < 1 | 12.9 | < 1 | 10 | 33.9 | < 1 | 49.8 | 48.5 | < 1 | 11.2 | < 1 | 15.2 | < 1 | < 1 |
| N#Cc1c(-c2ccc(Cl)cc2)nc(N/N=C/c2cccc([N+](=O)[O-])c2)nc1N1CCOCC1 | 14.5 | 10.2 | < 1 | 16.4 | 27.6 | 10 | 11.2 | 22.3 | < 1 | 33.8 | 35.8 | 10.2 | < 1 | 14.3 |
